This note sets out measurements from ChEMBL document CHEMBL5705905, “Pharmacological targeting of kinases MST1 and MST2 augments tissue repair and regeneration” (Sci Transl Med, 2016).

The target in series [1] is Serine/threonine-protein kinase 3 (Homo sapiens) (UniProt Q13188). To be noted: dose 100.0 µM.
The target of series [2] is Mitogen-activated protein kinase kinase kinase 2 (Homo sapiens, UniProt Q9Y2U5). The series can be described thus: Inhibition of MAP3K2 (unknown origin) in presence of ATP by enzymatic assay.
Chain of Mitogen-activated protein kinase kinase kinase 2 (Q9Y2U5 whole entry): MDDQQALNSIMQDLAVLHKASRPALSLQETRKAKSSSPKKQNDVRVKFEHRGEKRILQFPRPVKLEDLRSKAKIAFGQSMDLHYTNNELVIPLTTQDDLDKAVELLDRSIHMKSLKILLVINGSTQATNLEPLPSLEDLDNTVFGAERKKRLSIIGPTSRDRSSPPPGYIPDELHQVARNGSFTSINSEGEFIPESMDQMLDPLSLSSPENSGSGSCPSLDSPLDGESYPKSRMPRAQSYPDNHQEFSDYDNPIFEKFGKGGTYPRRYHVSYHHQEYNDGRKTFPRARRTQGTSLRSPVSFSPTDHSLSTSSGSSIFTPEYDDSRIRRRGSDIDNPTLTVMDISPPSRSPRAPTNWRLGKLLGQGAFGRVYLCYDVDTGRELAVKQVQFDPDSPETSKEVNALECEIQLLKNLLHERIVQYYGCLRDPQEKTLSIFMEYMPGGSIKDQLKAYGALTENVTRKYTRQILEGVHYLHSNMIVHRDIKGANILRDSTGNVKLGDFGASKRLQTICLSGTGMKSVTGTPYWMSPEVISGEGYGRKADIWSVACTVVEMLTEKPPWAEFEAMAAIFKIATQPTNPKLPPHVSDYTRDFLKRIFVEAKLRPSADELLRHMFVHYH
In series [3] the test system is Mus musculus. The series can be described thus: Protection against APAP induced liver injury in mouse assessed as decrease in mortality rate at 1 mg/kg, ip administered at 2.5 hrs in the presence of NAC. The series is classed as functional, organism-based.
Series [4] addresses Tyrosine-protein kinase Lck (Homo sapiens) (UniProt P06239). The series can be described thus: Inhibition of LCK (unknown origin) assessed as remaining activity at 1 uM by Kinome scan method relative to control.
Series [5] addresses Serine/threonine-protein kinase 32C (Homo sapiens) (UniProt Q86UX6). The series can be described thus: Inhibition of YANK3 (unknown origin) assessed as remaining activity at 1 uM by Kinome scan method relative to control.
The target of series [6] is Myotonin-protein kinase (Homo sapiens) (UniProt Q09013). The series can be described thus: Inhibition of DMPK (unknown origin) assessed as remaining activity at 1 uM by Kinome scan method relative to control.
In series [7] the target is Serine/threonine-protein kinase DCLK2 (Homo sapiens) (UniProt Q8N568). The series can be described thus: Inhibition of DCAMKL2 (unknown origin) assessed as remaining activity at 1 uM by Kinome scan method relative to control.
Chain of Serine/threonine-protein kinase DCLK2 (Homo sapiens) (Q8N568 whole entry): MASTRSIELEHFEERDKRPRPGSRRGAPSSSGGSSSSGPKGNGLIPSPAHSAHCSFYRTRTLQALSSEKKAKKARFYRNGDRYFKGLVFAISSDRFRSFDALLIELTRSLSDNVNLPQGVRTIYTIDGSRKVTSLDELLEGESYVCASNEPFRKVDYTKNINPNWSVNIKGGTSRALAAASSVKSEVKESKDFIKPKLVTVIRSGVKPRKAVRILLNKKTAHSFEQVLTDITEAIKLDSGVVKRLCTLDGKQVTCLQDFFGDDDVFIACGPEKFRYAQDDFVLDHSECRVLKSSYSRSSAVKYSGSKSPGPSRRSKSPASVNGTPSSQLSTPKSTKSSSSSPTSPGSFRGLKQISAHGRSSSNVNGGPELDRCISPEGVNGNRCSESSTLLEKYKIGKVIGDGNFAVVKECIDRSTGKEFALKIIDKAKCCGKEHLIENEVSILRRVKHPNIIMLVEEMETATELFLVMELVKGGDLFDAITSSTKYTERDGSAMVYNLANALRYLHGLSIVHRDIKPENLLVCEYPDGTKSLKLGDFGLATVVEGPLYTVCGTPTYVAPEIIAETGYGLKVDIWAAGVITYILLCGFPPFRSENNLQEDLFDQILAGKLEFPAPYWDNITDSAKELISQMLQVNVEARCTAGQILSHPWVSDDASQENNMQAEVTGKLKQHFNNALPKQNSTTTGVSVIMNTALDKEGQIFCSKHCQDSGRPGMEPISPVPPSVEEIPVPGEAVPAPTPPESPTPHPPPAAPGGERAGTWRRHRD
Series [8] addresses Serine/threonine-protein kinase 3 (Homo sapiens, UniProt Q13188, D109A).
A further series relates to HepG2. As to the kind of experiment: Induction of apoptosis in human HepG2 cells overexpressing MST2 assessed as late apoptosis cells at 3 uM by annexinV staining (Rvb =2.01 %). The series is classed as functional.
Another series deals with Primary hepatocyte. The series can be described thus: Inhibition of MST1/2 (unknown origin) in mouse Primary hepatocyte cells assessed as H2O2 stimulated MST1/2 autophosphorylation level at 1 to 3 uM by immunoblot analysis. The note with it: dose 1-3 µM. The series is classed as cell-based. For orientation: In western blotting, separated proteins are transferred to a membrane and probed.

Series [9] is described as follows: Acute toxicity in wild-type mouse assessed as increase in Ki67-positive cells at 1 mg/kg,ip administrated twice daily for 1 to 7 days by Ki67 staining. The class given is organism-based, Liver. To be noted: in vivo, time 1-7 day. The method, boiled down:
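Wild-type mice were dosed once a day before two-thirds partial hepatectomy, then given vehicle or 1 mg/kg i.p. twice per day. Ki67-positive cells were counted in liver sections over postoperative days 1 to 7, n = 5; means ± SD, Student's t test.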

The target of series [10] is NT-3 growth factor receptor (Homo sapiens) (UniProt Q16288). The series can be described thus: Inhibition of TRKC (unknown origin) assessed as remaining activity at 1 uM by Kinome scan method relative to control.
Chain of NT-3 growth factor receptor (Homo sapiens) (Q16288 32-839 limits assumed): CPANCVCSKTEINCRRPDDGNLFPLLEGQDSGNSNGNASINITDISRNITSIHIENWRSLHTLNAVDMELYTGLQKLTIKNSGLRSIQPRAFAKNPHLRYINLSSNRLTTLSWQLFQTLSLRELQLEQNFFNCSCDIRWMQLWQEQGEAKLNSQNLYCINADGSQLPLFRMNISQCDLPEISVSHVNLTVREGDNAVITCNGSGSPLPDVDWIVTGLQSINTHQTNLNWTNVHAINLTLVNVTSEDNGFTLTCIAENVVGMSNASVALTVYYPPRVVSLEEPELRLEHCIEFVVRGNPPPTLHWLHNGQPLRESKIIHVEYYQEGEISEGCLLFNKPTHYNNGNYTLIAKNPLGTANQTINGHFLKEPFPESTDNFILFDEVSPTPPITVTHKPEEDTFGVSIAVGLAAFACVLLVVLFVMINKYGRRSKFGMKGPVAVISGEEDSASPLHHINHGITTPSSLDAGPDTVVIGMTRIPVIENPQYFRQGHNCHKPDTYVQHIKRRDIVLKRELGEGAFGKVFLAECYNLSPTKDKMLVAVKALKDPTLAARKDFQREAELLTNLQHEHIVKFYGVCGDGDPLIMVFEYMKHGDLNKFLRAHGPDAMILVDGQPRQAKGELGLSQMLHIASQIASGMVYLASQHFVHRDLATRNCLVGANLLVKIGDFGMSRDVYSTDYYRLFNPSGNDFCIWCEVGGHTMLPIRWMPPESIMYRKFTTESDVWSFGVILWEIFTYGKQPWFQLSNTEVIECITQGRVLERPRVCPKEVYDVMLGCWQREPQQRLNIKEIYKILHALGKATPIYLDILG
Series [11] relates to Mus musculus. As to the kind of experiment: Anti-colitis activity against DSS-induced mouse assessed as cancerous phenotype at 1 mg/kg, ip administrated daily for 1 week. The class given is functional, organism-based. To be noted: Colon, time 1.0 weeks. The method, boiled down:
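DSS given orally for 7 days. Mice received 1 mg/kg intraperitoneally daily for 1 week. Animals were followed for more than 10 months for cancerous phenotypes.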

The test system of series [12] is Epidermal growth factor receptor (Homo sapiens), P00533 [L861Q]. The series can be described thus: Inhibition of EGFR L861Q mutant (unknown origin) assessed as remaining activity at 1 uM by Kinome scan method relative to control.
The target of series [13] is Serine/threonine-protein kinase Sgk2 (Homo sapiens) (UniProt Q9HBY8). As to the kind of experiment: Inhibition of SGK2 (unknown origin) assessed as remaining activity at 1 uM by Kinome scan method relative to control.
Chain of Serine/threonine-protein kinase Sgk2 (Homo sapiens) (Q9HBY8 whole entry): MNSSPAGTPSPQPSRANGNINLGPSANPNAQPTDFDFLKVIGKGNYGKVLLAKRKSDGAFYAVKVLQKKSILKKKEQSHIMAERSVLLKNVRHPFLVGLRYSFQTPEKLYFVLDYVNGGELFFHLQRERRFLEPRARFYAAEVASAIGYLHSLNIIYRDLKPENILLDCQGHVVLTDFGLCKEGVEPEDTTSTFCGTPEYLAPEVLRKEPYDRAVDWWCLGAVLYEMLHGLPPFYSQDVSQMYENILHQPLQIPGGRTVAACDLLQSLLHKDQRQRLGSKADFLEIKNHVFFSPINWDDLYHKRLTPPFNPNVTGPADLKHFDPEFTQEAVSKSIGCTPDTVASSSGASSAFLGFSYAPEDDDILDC
A short description of series [14]: Toxicity in APAP induced liver injury in mouse assessed as cancer cell growth at 1 mg/kg, ip administered for > 10 months. To be noted: in vivo, 7300 h. The class given is organism-based.
In series [15] the target is Serine/threonine-protein kinase LATS2 (Homo sapiens) (UniProt Q9NRM7). As to the kind of experiment: Inhibition of LATS2 (unknown origin) assessed as remaining activity at 1 uM by Kinome scan method relative to control.
Chain of Serine/threonine-protein kinase LATS2 (Homo sapiens) (Q9NRM7 whole entry): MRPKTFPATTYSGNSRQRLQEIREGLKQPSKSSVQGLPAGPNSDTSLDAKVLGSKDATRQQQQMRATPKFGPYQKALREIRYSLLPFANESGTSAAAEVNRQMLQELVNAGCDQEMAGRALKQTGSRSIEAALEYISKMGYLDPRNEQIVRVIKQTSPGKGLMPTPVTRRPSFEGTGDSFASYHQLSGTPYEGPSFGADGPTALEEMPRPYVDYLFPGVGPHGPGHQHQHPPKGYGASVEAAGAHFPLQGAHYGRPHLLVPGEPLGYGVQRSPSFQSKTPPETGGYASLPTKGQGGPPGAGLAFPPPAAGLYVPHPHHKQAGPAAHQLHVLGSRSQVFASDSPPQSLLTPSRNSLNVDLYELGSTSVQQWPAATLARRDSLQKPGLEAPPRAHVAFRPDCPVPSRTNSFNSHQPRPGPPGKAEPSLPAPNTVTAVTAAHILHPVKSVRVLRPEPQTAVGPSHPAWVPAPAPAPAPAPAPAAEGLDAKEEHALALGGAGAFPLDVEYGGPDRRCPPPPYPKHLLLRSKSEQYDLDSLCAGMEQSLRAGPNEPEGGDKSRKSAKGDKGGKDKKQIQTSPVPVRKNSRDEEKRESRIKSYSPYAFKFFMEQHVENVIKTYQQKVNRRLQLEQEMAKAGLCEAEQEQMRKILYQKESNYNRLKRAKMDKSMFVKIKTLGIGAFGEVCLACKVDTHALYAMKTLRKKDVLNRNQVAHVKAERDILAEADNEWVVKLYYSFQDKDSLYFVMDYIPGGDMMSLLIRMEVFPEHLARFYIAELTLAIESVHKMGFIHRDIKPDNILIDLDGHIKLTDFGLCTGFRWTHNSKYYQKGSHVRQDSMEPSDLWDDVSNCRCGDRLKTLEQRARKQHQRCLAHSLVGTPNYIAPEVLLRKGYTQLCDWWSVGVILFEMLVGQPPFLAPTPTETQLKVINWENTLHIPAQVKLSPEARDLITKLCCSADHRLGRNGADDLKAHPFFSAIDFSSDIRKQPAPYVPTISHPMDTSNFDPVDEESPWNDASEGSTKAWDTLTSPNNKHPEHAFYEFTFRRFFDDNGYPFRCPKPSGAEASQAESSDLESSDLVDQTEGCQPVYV
Series [16] concerns the target Cyclin-dependent kinase 4/cyclin D1 (Homo sapiens) (UniProt P11802+P24385). The series can be described thus: Inhibition of CDK4/cyclinD1 (unknown origin) assessed as remaining activity at 1 uM by Kinome scan method relative to control. The class given is protein-complex assay. The method, boiled down:
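Active-site-dependent competition-binding profiling (KINOMEscan) at 1 μM against a 468-kinase panel; compound supplied from a 10 mM DMSO stock. Read-out is ctrl% = (test signal − positive control signal)/(negative control signal − positive control signal) × 100. DMSO is the negative control (100%) and a control compound the positive control (0%). Lower ctrl% means tighter binding.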

Series [17] concerns Mus musculus. As to the kind of experiment: In vivo inhibition of MST1/2 in wild-type Mst1fl/fl Mst2fl/fl mouse assessed as decrease in YAP phosphorylation level at 1 mg/kg, ip administrated daily for 7 days by immunoblot analysis. The class given is functional, organism-based. To be noted: Liver, time 7.0 day.
Series [18] has as its target Dual specificity tyrosine-phosphorylation-regulated kinase 2 (Homo sapiens) (UniProt Q92630). As to the kind of experiment: Inhibition of DYRK2 (unknown origin) assessed as remaining activity at 1 uM by Kinome scan method relative to control.
The subject of series [19] is Epidermal growth factor receptor (Homo sapiens), P00533 [T790M]. The series can be described thus: Inhibition of EGFR T790M mutant (unknown origin) assessed as remaining activity at 1 uM by Kinome scan method relative to control.
Series [20] concerns the target Serine/threonine-protein kinase Nek11 (Homo sapiens) (UniProt Q8NG66). As to the kind of experiment: Inhibition of NEK11 (unknown origin) assessed as remaining activity at 1 uM by Kinome scan method relative to control.
Series [21] addresses T1, Serine/threonine-protein kinase 3 (Homo sapiens, UniProt Q13188).
T1 sequence (Q13188 whole entry): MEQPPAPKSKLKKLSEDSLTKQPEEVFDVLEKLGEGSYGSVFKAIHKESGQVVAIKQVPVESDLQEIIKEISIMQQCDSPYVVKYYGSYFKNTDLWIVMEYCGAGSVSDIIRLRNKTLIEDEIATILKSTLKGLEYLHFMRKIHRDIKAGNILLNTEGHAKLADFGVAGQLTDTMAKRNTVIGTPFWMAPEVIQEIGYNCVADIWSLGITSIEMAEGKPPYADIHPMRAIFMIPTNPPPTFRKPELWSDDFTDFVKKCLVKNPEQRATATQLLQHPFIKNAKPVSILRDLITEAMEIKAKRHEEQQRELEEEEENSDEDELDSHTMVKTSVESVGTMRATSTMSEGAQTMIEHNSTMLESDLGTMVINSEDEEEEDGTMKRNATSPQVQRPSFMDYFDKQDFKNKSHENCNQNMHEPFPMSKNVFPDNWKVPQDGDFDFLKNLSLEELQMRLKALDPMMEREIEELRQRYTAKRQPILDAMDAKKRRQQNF
As to the kind of experiment: Inhibition of recombinant His-tagged full-length MST2 (unknown origin) expressing in Escherichia coli assessed as MOB1a phosphorylation level incubated for 30 min in the presence of 300 uM ATP by immunoblot analysis.

In series [22] the test system is Epidermal growth factor receptor (Homo sapiens), P00533 [UNDEFINED MUTATION]. As to the kind of experiment: Inhibition of EGFR S752-I759del mutant (unknown origin) assessed as remaining activity at 1 uM by Kinome scan method relative to control.

Calls of active or inactive are those of the source. No cut-off for these calls is given here.

Chain of Dual specificity tyrosine-phosphorylation-regulated kinase 2 (Homo sapiens) (Q92630 whole entry): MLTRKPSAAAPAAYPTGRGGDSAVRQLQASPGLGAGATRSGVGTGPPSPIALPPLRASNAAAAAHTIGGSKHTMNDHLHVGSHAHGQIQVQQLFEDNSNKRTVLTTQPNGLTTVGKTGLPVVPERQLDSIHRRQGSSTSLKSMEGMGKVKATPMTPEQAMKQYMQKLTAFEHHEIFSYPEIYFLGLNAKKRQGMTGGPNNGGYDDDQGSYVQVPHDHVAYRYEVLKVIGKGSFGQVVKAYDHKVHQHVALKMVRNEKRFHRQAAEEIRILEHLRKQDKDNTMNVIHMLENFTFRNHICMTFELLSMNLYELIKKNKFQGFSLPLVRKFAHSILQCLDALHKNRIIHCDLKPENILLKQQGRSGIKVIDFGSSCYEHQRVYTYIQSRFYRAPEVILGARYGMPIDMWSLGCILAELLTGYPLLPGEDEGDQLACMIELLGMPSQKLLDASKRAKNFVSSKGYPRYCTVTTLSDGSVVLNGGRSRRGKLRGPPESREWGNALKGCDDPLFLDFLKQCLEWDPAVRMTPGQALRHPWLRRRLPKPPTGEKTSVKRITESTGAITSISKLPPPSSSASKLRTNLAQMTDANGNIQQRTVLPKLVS
Chain of Serine/threonine-protein kinase 3 (Homo sapiens, UniProt Q13188, D109A) (Q13188 whole entry D109A): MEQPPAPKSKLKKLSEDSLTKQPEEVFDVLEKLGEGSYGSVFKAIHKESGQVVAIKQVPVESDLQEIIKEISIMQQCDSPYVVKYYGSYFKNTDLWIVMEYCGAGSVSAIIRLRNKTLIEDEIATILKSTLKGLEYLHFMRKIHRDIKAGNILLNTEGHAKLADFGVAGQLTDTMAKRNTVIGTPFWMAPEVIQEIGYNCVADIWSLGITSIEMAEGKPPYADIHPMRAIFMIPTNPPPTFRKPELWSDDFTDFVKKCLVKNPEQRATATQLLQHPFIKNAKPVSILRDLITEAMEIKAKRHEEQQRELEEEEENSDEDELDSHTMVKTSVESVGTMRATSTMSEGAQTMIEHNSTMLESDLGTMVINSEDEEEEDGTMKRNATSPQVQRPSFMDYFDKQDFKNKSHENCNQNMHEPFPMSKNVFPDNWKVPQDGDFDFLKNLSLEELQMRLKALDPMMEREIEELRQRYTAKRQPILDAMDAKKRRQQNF

With `CN1C(=O)c2sccc2N(C)c2nc(Nc3ccc(S(N)(=O)=O)cc3)ncc21`, the Tm in series [1] amounted to 62 °C. Further, the IC50 – broadly, the concentration that gives 50% inhibition – stood at 79.6 nM in series [2], 1040 nM in series [8] and 1500 nM in [21]. Also, the outcome with Mus musculus [3] and in the series with Mus musculus [11] was Active. Moreover, the Activity was 100% in series [4]; 100% in series [5]; 100% in [6]; 84% in [7]; 1.54% with HepG2; “Non-Toxic” in series [9]. Further, the Activity was 55% in series [10]; 64% in [12]; 91% in series [13]; “Non-Toxic” in series [14]; 100% in [15]; 93% in series [16]. Besides, the Activity in series [18] turned out to be 84%; in series [19], 92%; in series [20] it was 100%; in series [22], 100%. Moreover, the inhibition result in the series with Primary hepatocyte and in the series on Mus musculus [17] was “Active” in each case.
